The list is not random: actives were taken first. Their share in the collection is about 3.3%.
AHR act: activates the human aryl hydrocarbon receptor; P35869; AHR-responsive luciferase reporter cells, luminescence; activation, % at 5 µM; actives 2.5% (n = 320,000); in the data active = activation above about 47%;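 note: 0% = vehicle wells and 100% = reference agonist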
ABCB6 inh 2: blocks the human ABCB6 transporter. Q9NP58. K562-ABCB6 porphyrin accumulation, flow cytometry, 1 h; stronger effect = lower value. fluorescence ratio to DMSO, % at 10 µM. actives 0.19% (n = 360,000). AID 602162;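 active = fluorescence ratio to DMSO below 75%, the collection mean minus 3 SD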;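 note: signal is porphyrin accumulated inside mitochondria; 100% equals median channel fluorescence of DMSO control wells; lower ratio means ABCB6 inhibition with less porphyrin fluorescence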
STAT3 act: STAT3 signaling activation | U3A cells, IL-6 STAT3-luciferase reporter, luminescence; 100% = signal with IL-6 EC80 alone | activation (% of control), % at 5.6 µM | actives 0.91% (n = 190,000);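 active = activation above the screen-wide mean of compound activation plus 3 SD, cut at about 130% in these data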;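 note: 0% = background luminescence of wells with medium and substrate only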
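system = STAT3-luciferase reporter U3A cells | reagent = IL-6 stimulus at 33 ng/mL final | timing = 1 h compound pre-exposure, 6 h IL-6 stimulation, 37 °C | measured by = luminescence | evaluation = % activation versus median of IL-6-stimulated wells | control set = IL-6-only wells as 100% reference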
FXN GAA850 act: activators of GAA850 frataxin (FXN) promoter; HEK293 lucGAA850 FXN promoter luciferase reporter, 24 h; percent of 10 µM SAHA response; activation, % at 6 µM; actives 0.56% (n = 360,000);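 active = activation above the average of all compounds screened plus 3 SD, cutoff fixed separately per campaign, cut at about 7.5% in these data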;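 note: 0% = DMSO wells and 100% = 10 µM SAHA wells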
GAA30 FXN cntr: activates GAA30 frataxin promoter, counter-screen for GAA850 activators. shares compounds with FXN GAA850 act. HEK293 lucGAA30 FXN promoter luciferase, 24 h; DMSO = 0%, 5 µM ipriflavone = 100%. activation, % at 6 µM. actives 66% (n = 1,900). AID 588350;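 active = mean activation above the mean of solvent-only control wells plus 3 SD, cut at about 22% in these data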;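 note: counterscreen of GAA850 promoter hits where activity marks nonselective or luminescence artifacts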
FXN GAA850 conf: confirmation of GAA850 frataxin (FXN) promoter activators. shares compounds with FXN GAA850 act. HEK293 lucGAA850 FXN promoter luciferase reporter, 24 h; 100% = activation by SAHA. activation, % at 6 µM. actives 86% (n = 1,900);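 active = mean activation above a set limit taken from the primary screen, cut at about 8% in these data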;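 note: 0% = DMSO wells and 100% = 10 µM SAHA wells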
Active calls of the source: *.

How did Clc1ccc(N/N=C/c2cccnc2)cc1 do in these assays?
AHR act: 31; ABCB6 inh 2: 90; STAT3 act: 96; FXN GAA850 act: 5

What do the screens show for `O=C(O)c1ccccc1SC1CC(=O)N(c2ccc3c(c2)OCO3)C1=O` (stereo not drawn)?
AHR act: 1; ABCB6 inh 2: 99; STAT3 act: 105; FXN GAA850 act: -3

What do the screens show for `CCS(=O)(=O)c1ncc(Cl)c(C(=O)Nc2ccc(C)cc2)n1`?
AHR act: 23; ABCB6 inh 2: 77; FXN GAA850 act: 19*; GAA30 FXN cntr: -61; FXN GAA850 conf: 1

How did COc1ccc(N=c2oc3cc(O)ccc3cc2C(=O)NCC2CCCO2)c(OC)c1 (stereo not drawn) do in these assays?
AHR act: -13; ABCB6 inh 2: 97; STAT3 act: 73; FXN GAA850 act: 9.7*; GAA30 FXN cntr: 5; FXN GAA850 conf: 18*

What do the screens show for `CCCc1c(O)nc(SCC(=O)N2CCCCC2)[nH]c1=O`?
AHR act: 3; ABCB6 inh 2: 101; FXN GAA850 act: 1

What do the screens show for `CCOC(=O)CNC(=S)N(Cc1cccs1)C1CCCCC1`?
AHR act: -6; ABCB6 inh 2: 105; STAT3 act: 98; FXN GAA850 act: 8.0*; GAA30 FXN cntr: 13; FXN GAA850 conf: 9.2*

What do the screens show for `CN1CCC[C@H]1CCNc1ccc2c(=O)c3ccccc3n(C)c2c1`?
ABCB6 inh 2: 96; FXN GAA850 act: 13*; GAA30 FXN cntr: 46*; FXN GAA850 conf: 69*

How did O=C(NCc1ccc2c(c1)OCO2)c1nc(S(=O)(=O)Cc2ccccc2F)ncc1Cl do in these assays?
AHR act: 4; ABCB6 inh 2: 103; FXN GAA850 act: 21*; GAA30 FXN cntr: 41*; FXN GAA850 conf: 65*

How did Cc1ccc(-n2ncc3c(NCCCn4ccnc4)ncnc32)c(C)c1 do in these assays?
AHR act: 32; ABCB6 inh 2: 95; FXN GAA850 act: -1

Results for CCN(C[C@H]1N[C@@](CC)(C(=O)OC)[C@H]2C(=O)N(Cc3ccccc3)C(=O)[C@@H]12)C(=O)Nc1ccc(OC)cc1 ?
AHR act: 0; ABCB6 inh 2: 98; FXN GAA850 act: 18*; GAA30 FXN cntr: 47*; FXN GAA850 conf: 16*

Results for Cc1ccc(Nc2cnn(C34CC5CC(CC(CC(=O)O)(C5)C3)C4)c(=O)c2Cl)cc1 ?
AHR act: 2; ABCB6 inh 2: 100; STAT3 act: 102; FXN GAA850 act: -1

What do the screens show for `CC(O)C(O)C(O)C(O)/C=N/NC(=O)c1ccccc1` (stereo not drawn)?
AHR act: 9; ABCB6 inh 2: 103; STAT3 act: 106; FXN GAA850 act: 7.7*; GAA30 FXN cntr: 23*; FXN GAA850 conf: 7

What do the screens show for `Cc1cc(S(=O)(=O)NCCN(C)C)c(C)s1`?
AHR act: -1; ABCB6 inh 2: 95; STAT3 act: 100; FXN GAA850 act: 0

What do the screens show for `CC1CCN(C(=O)CN2C(=O)C(=O)c3ccccc32)CC1`?
AHR act: 1; ABCB6 inh 2: 114; STAT3 act: 106; FXN GAA850 act: 13*; GAA30 FXN cntr: 22*; FXN GAA850 conf: 8.3*

What do the screens show for `N#C/C(=C/c1ccc(N2CCCCC2)o1)c1cccc(F)c1`?
AHR act: 0; ABCB6 inh 2: 162; STAT3 act: 136*; FXN GAA850 act: 15*; GAA30 FXN cntr: 106*; FXN GAA850 conf: 41*

Results for COc1cccc(Nc2nnc(SCC(=O)Nc3sccc3C(N)=O)s2)c1 ?
AHR act: 24; ABCB6 inh 2: 98; STAT3 act: 86; FXN GAA850 act: 1

What do the screens show for `O=C(N/N=C\c1cccc(Cl)c1)c1n[nH]c2c1CCCC2`?
AHR act: 32; ABCB6 inh 2: 102; STAT3 act: 95; FXN GAA850 act: 10*; GAA30 FXN cntr: 73*; FXN GAA850 conf: 20*

How did O=C(CSc1ncccn1)Nc1ncc(C(F)(F)F)cc1Cl do in these assays?
AHR act: -3; ABCB6 inh 2: 94; STAT3 act: 105; FXN GAA850 act: 2

What do the screens show for `CCCCOC(=O)/C=C/c1ccc(OC(=O)OC)c(OC(=O)OC)c1`?
AHR act: 1; ABCB6 inh 2: 98; STAT3 act: 100; FXN GAA850 act: 10*; GAA30 FXN cntr: 63*; FXN GAA850 conf: 32*

Results for CC(=O)c1ccc(NC(=S)NC(=O)c2c(Cl)c(C)nn2C)cc1 ?
AHR act: 12; ABCB6 inh 2: 97; STAT3 act: 99; FXN GAA850 act: 8.8*; GAA30 FXN cntr: 23*; FXN GAA850 conf: 7

How did CC(C)(C)n1nnnc1C(c1ccc(F)cc1)N(Cc1ccc(F)cc1)Cc1ccco1 (stereo not drawn) do in these assays?
AHR act: 2; ABCB6 inh 2: 96; STAT3 act: 104; FXN GAA850 act: 15*; GAA30 FXN cntr: 17; FXN GAA850 conf: 15*

How did COc1ccc(-c2noc(-c3ccccc3Cl)n2)cc1OC do in these assays?
AHR act: 8; ABCB6 inh 2: 93; STAT3 act: 109; FXN GAA850 act: 8.6*; GAA30 FXN cntr: 112*; FXN GAA850 conf: 40*

How did Cc1csc(NC(=O)c2ccc(C)o2)n1 do in these assays?
AHR act: 17; ABCB6 inh 2: 99; STAT3 act: 105; FXN GAA850 act: 1

What do the screens show for `Cc1ccccc1OCCn1c(=S)[nH]c2ccccc21`?
AHR act: 7; ABCB6 inh 2: 93; FXN GAA850 act: 0

Results for Nc1ccc(-n2cc(-c3ccccc3)[nH]c2=S)cc1 ?
AHR act: 24; ABCB6 inh 2: 102; FXN GAA850 act: 3

How did Fc1ccc(NC(=S)NN=Cc2ccccc2Cl)cc1 do in these assays?
ABCB6 inh 2: 96; FXN GAA850 act: 0

How did COCCn1c(C)cc(C(=O)COC(=O)c2[nH]c(C)c(C(C)=O)c2C)c1C do in these assays?
AHR act: -1; ABCB6 inh 2: 96; FXN GAA850 act: 3

Results for CN(C)CCNC(=O)c1cccc2nc3cccc(F)c3nc12 ?
ABCB6 inh 2: 93; FXN GAA850 act: 25*; GAA30 FXN cntr: -3; FXN GAA850 conf: 142*

Results for CCc1c(C)sc(NC(=O)C2CCCCC2C(=O)O)c1C(N)=O (stereo not drawn) ?
AHR act: 2; ABCB6 inh 2: 97; STAT3 act: 92; FXN GAA850 act: -1

Screening results from PubChem BioAssay.
